Diaph inh CS: diaphorase inhibitors and chemical oxidizers, primary screen, counter-screen for diaphorase-coupled primary assays, biochemical, uHTS, resorufin fluorescence. diaphorase resazurin-to-resorufin fluorescence, NADH, 16 min; bacterial (C. kluyveri) enzyme, not human. AID 1217, 2008. hit rate 0.69% among 190,000. inhibition, % at 20 µM;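 active = primary screen inhibition at 20 µM above a set limit, cut at about 50% in these data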;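 note: plate controls were DMSO with full reaction for no effect and wells lacking NADH for full effect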
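System: Bacterial diaphorase enzyme (C. kluyveri) | Incubation: 16-min room-temperature incubation before reading | Benchmarks: No-NADH positive control and DMSO neutral control | Measured by: Resorufin fluorescence 544/590 nm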
Tb hexokinase: Trypanosoma brucei hexokinase 1 inhibitors, primary screen, biochemical, G6PDH-coupled NADH absorbance, MLSCN library. hexokinase 1 [Trypanosoma brucei]. recombinant TbHK1, G6PDH-coupled NADH A340. inhibition, % at 10 µM. hit rate 0.11% among 220,000;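 active = inhibition of 50% or more in the single-dose primary screen; inactive = inhibition below 50%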
HKDC1 inh: HKDC1 hexokinase inhibitors, primary screen, biochemical, fluorescence, uHTS | hit rate 0.16% among 340,000 | inhibition, % at 20 µM | recombinant HKDC1, G6PDH/diaphorase resazurin coupled fluorescence | Q2TB90;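 active = inhibition above about 35% when tested at 20 µM, limit read from the data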;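 note: plate controls were DMSO wells with enzyme for no effect and DMSO wells lacking enzyme for full effect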
Target sequence (Q2TB90 whole entry, looked up): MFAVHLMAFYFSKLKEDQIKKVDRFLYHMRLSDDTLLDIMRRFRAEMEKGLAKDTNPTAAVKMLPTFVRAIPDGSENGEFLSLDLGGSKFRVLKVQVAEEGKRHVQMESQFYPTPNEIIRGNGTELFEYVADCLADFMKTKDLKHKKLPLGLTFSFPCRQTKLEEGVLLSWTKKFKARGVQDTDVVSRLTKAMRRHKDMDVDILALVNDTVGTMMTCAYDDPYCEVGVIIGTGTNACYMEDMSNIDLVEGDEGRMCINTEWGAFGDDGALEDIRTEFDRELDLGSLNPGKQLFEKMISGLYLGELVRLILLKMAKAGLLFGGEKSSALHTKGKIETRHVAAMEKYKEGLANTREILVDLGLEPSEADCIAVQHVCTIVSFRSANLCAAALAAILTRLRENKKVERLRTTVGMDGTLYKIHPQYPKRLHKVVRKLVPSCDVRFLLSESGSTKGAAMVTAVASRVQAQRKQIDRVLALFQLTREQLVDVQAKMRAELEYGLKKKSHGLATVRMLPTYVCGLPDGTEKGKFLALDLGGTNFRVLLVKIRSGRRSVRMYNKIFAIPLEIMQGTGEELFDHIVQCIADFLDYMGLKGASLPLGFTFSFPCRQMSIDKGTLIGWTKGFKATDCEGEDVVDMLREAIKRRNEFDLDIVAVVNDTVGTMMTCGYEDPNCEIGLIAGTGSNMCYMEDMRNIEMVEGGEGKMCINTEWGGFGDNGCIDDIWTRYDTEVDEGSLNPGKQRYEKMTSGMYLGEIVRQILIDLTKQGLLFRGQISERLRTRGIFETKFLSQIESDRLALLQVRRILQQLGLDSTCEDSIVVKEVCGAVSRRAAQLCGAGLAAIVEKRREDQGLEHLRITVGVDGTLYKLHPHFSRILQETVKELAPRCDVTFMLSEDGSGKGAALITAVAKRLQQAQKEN
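Test system: HK5 enzyme. Quantity: 5 µg/mL HK5 final. Reagent: glucose and ATP substrates. Schedule: 90 min reaction incubation at room temperature, dark. Technique: resazurin-to-resorufin fluorescence via G6PDH and diaphorase coupling, 525/613 nm. Control set: DMSO wells with and without enzyme mix.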
G6PDH counter: L. mesenteroides G6PDH inhibitors, counter-screen for G6PDH-coupled screening assays, biochemical, Leuconostoc mesenteroides enzyme | glucose-6-phosphate dehydrogenase [Leuconostoc mesenteroides] | Purified L. mesenteroides G6PDH, diaphorase/resazurin coupled fluorescence, 45 min | inhibition, % at 5 µM | hit rate 0.12% among 200,000 | AID 1020, 2008; in the data active = inhibition above about 50%
PfG6PD inh: PfG6PD enzyme inhibitors, primary screen, biochemical, fluorescence intensity, uHTS; AID 504690, 2011; inhibition, % at 20 µM; PfGluPho enzyme, NADPH resazurin-diaphorase fluorescence; hit rate 0.78% among 350,000; glucose-6-phosphate dehydrogenase-6-phosphogluconolactonase (Plasmodium falciparum 3D7);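 active = inhibition reaching at least a set limit at 20 µM in the primary screen, cut at about 59% in these data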;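 note: 0% = DMSO wells with substrate and 100% = DMSO wells lacking glucose-6-phosphate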
HKDC1 act conf: HKDC1 hexokinase activators, confirmation, biochemical, single concentration; shares compounds with HKDC1 inh; recombinant HKDC1, G6PDH/diaphorase resazurin fluorescence; stronger effect = lower value; inhibition, % at 20 µM; hit rate 14% among 740;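 active = inhibition at or below a set negative limit, negative inhibition meaning the enzyme was activated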
PfGluPho conf: PfG6PD inhibitors, hit retest, confirmation, biochemical, fluorescence intensity, single concentration | recombinant PfGluPho, NADPH-diaphorase-resazurin fluorescence | inhibition, % at 20 µM | hit rate 34% among 2,400 | AID 504753, 2011 | shares compounds with PfG6PD inh;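 active = inhibition of at least 50% at 20 µM in any single replicate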;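 note: 0% = DMSO with substrate and 100% = DMSO lacking glucose-6-phosphate substrate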
Diaphorase 10uM: diaphorase inhibitors and chemical oxidizers, confirmation, counter-screen for P. falciparum G6PD inhibitor project, biochemical, fluorescence intensity, 10 µM NADPH; diaphorase-coupled resazurin reduction, NADPH 10 uM; shares compounds with PfG6PD inh; hit rate 39% among 820; inhibition, % at 20 µM;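 active = average inhibition reaching 50% or more with the compound at 20 µM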;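 note: resorufin red fluorescence formed as diaphorase reduces resazurin using NADPH; 0% = DMSO with enzyme and 100% = DMSO without enzyme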
Diaph ctr 30uM: diaphorase inhibitors and chemical oxidizers, confirmation, counter-screen for P. falciparum G6PD inhibitor project, biochemical, fluorescence intensity, 30 µM NADPH. shares compounds with PfG6PD inh. Diaphorase/resazurin coupled assay, resorufin fluorescence. inhibition, % at 20 µM. hit rate 29% among 820. AID 504863, 2011;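 active = inhibition averaging 50% or more, tested at 20 µM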;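 note: 0% = DMSO with enzyme and 100% = DMSO wells lacking diaphorase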
Active calls of the source: *; . = not tested or not shown; ! = a repeat was not active. Compounds with a hit are over-represented: about 1.3% of the library has one in this group of screens.

SMILES	Diaph inh CS	Tb hexokinase	HKDC1 inh	G6PDH counter	PfG6PD inh	HKDC1 act conf	PfGluPho conf	Diaphorase 10uM	Diaph ctr 30uM
Oc1ccc2ccccc2c1/C=N/c1nccs1	31	5	37*	49	21	29	.	.	.
Cc1ccc(-n2c3nc(=O)[nH]c(=O)c-3cc3cc([N+](=O)[O-])ccc32)cc1C	91*	-8	61*	-34	43	65	.	.	.
O=[N+]([O-])c1ccc(/C=C/c2ccncc2)cc1	.	-58	-9	.	21	.	.	.	.
COc1ccc(CCn2c(NCc3ccco3)nc3c2c(=O)[nH]c(=O)n3C)cc1	-15	-1	0	14	20	.	.	.	.
CCCCNS(=O)(=O)c1cccc(S(=O)(=O)N2CCCC2)c1	4	0	-7	10	8	.	.	.	.
Cc1ccc(N=Cc2cc(Cc3ccccc3Cl)cc([N+](=O)[O-])c2O)c(O)c1	17	12	30	47	58	30	.	.	.
NC(=O)C1CCN(C2=C(Cl)C(=O)c3ccccc3C2=O)CC1	5	-7	47*	60*	74*	73	43	.	.
O=C(CN1C(=O)C2C3CC(C(Br)C3Br)C2C1=O)N1CCN(Cc2ccccc2)CC1 (centres undefined)	.	-1	-6	.	-5	.	.	.	.
COC1C=CC=C(C)C(=O)NC2=CC(=O)C(N)=C(CC(C)CC(OC)C(O)C(C)C=C(C)C1OC(N)=O)C2=O (centres undefined)	.	.	6	.	-40	.	.	.	.
O=Nc1c(O)ccc2cc(S(=O)(=O)O)ccc12	.	.	34	.	102*	15	90*	76*	73*
O=C(O)c1cc(O)c2c(c1)[C@H]([C@H]1c3cc(C(=O)O)cc(O)c3C(=O)c3c(O[C@@H]4O[C@H](CO)[C@@H](O)[C@H](O)[C@H]4O)cccc31)c1cccc(OC3O[C@H](CO)[C@@H](O)[C@H](O)[C@H]3O)c1C2=O (some centres undefined)	.	.	87*	.	71*	52	6	.	.
C[c-]1[c-](C)[c-](C)[c-](C)[c-]1C.[Fe].c1cc2nccc(N3CCCC3)[c-]2c1 (centres undefined)	.	-26	49*!	.	85*	-2	66*!	15	11
Cc1onc(-c2ccccc2)c1C(=O)NC(=S)NNC(=O)c1ccccc1O	22	-17	-45	0	-33	-17	.	.	.
CCCCCCn1c(SCC(C)C)nc2c1c(=O)[nH]c(=O)n2C	7	-1	-4	11	-6	.	.	.	.
S=C(Nc1cc(Cl)ccc1Cl)Nn1cnnc1	.	-5	-7	.	54	.	.	.	.
CCN(CC)CCCNC(=O)c1ccc2c(SCC(=O)O)c3c(nc2c1)CCC3	6	-13	.	0	.	.	.	.	.
COc1cc(N=c2ssnc2Cl)cc(OC)c1	27	17	-51	22	78*	-33	65*	-34	-23
O=C1C=C(N2CCOCC2)c2ccccc2C1=O	.	.	77*	.	71*	79	54*	73*	83*
COc1cc(N(C)C)ccc1C=c1c2ccccc2n2c1cc(-c1ccccc1)[n+]2C	.	.	41*	.	83*	37	76*	14	11

Source: PubChem
